TAAR1 antag: human TAAR1 antagonism | Q96RJ0 | CHO RD-HGA16 TAAR1, Fluo-8 calcium fluorescence, antagonist | inhibition, % at 3 µM | actives 1.5% (n = 360,000) | AID 624466;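 active = inhibition above a per-plate cutoff, the mean inhibition of test compounds on that plate plus 3 SD, cut at about 49% in these data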;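 also: 0% = DMSO plus EC80 beta-PEA response and 100% = DMSO alone without agonist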
Target sequence (Q96RJ0 whole entry, looked up): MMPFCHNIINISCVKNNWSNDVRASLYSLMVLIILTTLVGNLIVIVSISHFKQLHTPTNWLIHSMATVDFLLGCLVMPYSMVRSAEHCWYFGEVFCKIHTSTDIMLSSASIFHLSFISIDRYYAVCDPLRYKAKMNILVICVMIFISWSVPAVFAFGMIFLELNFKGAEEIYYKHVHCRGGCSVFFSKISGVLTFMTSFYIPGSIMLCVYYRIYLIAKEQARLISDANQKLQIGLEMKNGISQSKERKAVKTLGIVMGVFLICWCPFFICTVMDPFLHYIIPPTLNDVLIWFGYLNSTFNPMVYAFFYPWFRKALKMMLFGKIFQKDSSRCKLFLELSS
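Test system – hTAAR1-expressing CHO RD-HGA16 cells, Gα16-coupled · Also added – β-PEA at EC80 concentration, post-compound challenge · Compound – 3 µM, single point · Incubation – dye loading 75 min at 37 °C, then 30 min room temperature · Measured by – Fluo-8 intracellular calcium dye fluorescence, real-time kinetic reads · Benchmarks – vehicle and agonist controls · Replicates – singlicate, one well per test compound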
GalR3 antag: blocks the human galanin receptor 3; O60755; inhibition, % at 3 µM; HEK293 GalR3-CNG cAMP membrane potential fluorescence; galR3 body fused to GalR1 C-terminus; actives 0.44% (n = 360,000);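 active = inhibition above the screen-wide average plus 3 SD, cut at about 13% in these data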;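 also: forskolin and galanin both at EC90 stimulate the cells; cAMP rise reported by CNG channel membrane potential dye signal; 0% = forskolin plus galanin with DMSO and 100% = forskolin alone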
OX1R antag-1: OX1R (human) antagonism. O43613. OX1R-expressing cells, FRET antagonist read-out. inhibition, % at 6.6 µM. actives 1.8% (n = 330,000); in the data active = inhibition mostly above about 38%, no sharp cut-off; inactive = mostly below about 40%;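 also: 0% = agonist challenge alone and 100% = reference antagonist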
Target sequence (O43613 whole entry, looked up): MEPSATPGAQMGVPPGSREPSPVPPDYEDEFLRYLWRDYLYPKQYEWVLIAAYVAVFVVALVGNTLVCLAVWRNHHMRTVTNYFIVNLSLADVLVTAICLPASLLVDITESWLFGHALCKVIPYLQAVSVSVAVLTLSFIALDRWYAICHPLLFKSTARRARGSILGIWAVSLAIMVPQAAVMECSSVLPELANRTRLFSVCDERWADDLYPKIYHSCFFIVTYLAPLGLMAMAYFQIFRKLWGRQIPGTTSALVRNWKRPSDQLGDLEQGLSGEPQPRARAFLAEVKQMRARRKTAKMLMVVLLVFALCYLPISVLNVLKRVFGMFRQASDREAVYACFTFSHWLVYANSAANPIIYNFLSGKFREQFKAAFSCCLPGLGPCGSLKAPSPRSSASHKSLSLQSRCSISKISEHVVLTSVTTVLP
TAAR1 ag: agonists of human TAAR1 | actives 0.99% (n = 360,000) | AID 624467 | CHO RD-HGA16 TAAR1, Fluo-8 calcium fluorescence; vehicle wells 0%, saturating PEA agonist 100% | activation, % at 3 µM | Q96RJ0;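 active = activation above the mean activation of all test compounds in the run plus 3 SD, cut at about 38% in these data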
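System: CHO-derived RD-HGA16 cells with stable Gα16 and human TAAR1. Times: 17-24 h plating, Fluo-8 75 min 37 °C, 30 min RT. Measured by: calcium-sensitive Fluo-8 signal, excitation 470-495, emission 515-575 nm. Read-out basis: % activation relative to PEA EC100 response. Control set: DMSO and PEA EC100. Repeats: no replicates (n 1).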
CHO parental Ca: signal in parental CHO cells, OX1R antagonist counter-screen; parental CHO-K1, ATP-induced calcium, Fluo-8 fluorescence; inhibition, % at 5.6 µM; actives 0.63% (n = 330,000); AID 463079;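 active = inhibition above that plate's mean sample inhibition plus 3 SD, cut at about 26% in these data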;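 also: 0% = ATP-challenged DMSO wells and 100% = DMSO wells without ATP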
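Test system: untransfected parental CHO cell line. Compound: one dose, 5.6 µM nominal. Detection: intracellular calcium via Fluo-8 no-wash fluorescent dye. Measure: % inhibition. Benchmarks: ATP-challenged DMSO wells low, unchallenged DMSO wells high.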
OX1R antag-2: antagonists of human orexin 1 receptor | inhibition, % at 5 µM | CHO/OX1R cells, Fluo-8 calcium fluorescence, orexin A | O43613 | actives 0.43% (n = 330,000) | AID 434989;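 active = inhibition above its plate's threshold, mean inhibition of all tested compounds on the plate plus 3 SD, cut at about 37% in these data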;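 also: 0% = orexin A challenge wells and 100% = SB-334867-A antagonist wells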
TAAR1 nonsel count: nonselective antagonism, TAAR1 counter-screen; shares compounds with TAAR1 antag; counterscreen cell line, calcium fluorescence, antagonist mode; inhibition, % at 3 µM; actives 77% (n = 2,400); in the data active = inhibition above about 22%;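 also: CHO-Ga16 host cells stimulated with ATP at an EC80 level; 0% = agonist EC80 plus vehicle and 100% = vehicle without agonist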
TAAR1 antag conf: confirmation of human TAAR1 antagonists; shares compounds with TAAR1 antag; TAAR1-expressing cells, fluorescence antagonist read-out; inhibition, % at 3 µM; actives 40% (n = 2,400); AID 651785; in the data active = inhibition above about 49%;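 also: CHO-Ga16 host cells challenged with agonist PEA near its EC80; 0% = agonist at EC80 plus vehicle and 100% = vehicle with no agonist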
Ga16 nonsel ag: counter-screen for TAAR1 antagonists: nonselective Ga16 agonists; shares compounds with TAAR1 antag; Ga16-expressing cells, calcium fluorescence, agonist counterscreen; activation, % at 3 µM; actives 18% (n = 2,400); AID 651953; in the data active = activation above about 12%;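 also: 0% = vehicle wells and 100% = saturating stimulus response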
TAAR1 ag counter: activates human TAAR1 in antagonist counter-screen. shares compounds with TAAR1 antag. hTAAR1 cell line, fluorescence activation, agonist mode. activation, % at 3 µM. AID 651955. actives 2% (n = 2,400); in the data active = activation above about 37%;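 also: CHO cells stably expressing TAAR1 with calcium dye readout; 0% = DMSO vehicle and 100% = full agonist response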
Numbers without * were called inactive. Hits are enriched below; roughly 4.2% of the tested compounds scored in any of these assays.

Screening COc1ccc(-c2nc(-c3ccccc3)c(-c3cccs3)[nH]2)cc1OC returned TAAR1 antag 43.8, GalR3 antag 3.4, OX1R antag-1 27.6, TAAR1 ag 15.3, CHO parental Ca -2.1 and OX1R antag-2 -19.0.
Cc1cccc(N(C)S(=O)(=O)c2cccc3nsnc23)c1 was read as TAAR1 antag 8.8, GalR3 antag -0.2, OX1R antag-1 27.1, TAAR1 ag -2.5, CHO parental Ca -13.9 and OX1R antag-2 -22.6.
Screening O=C(c1ccc(S(=O)(=O)Cc2ccccc2Cl)c([N+](=O)[O-])c1)N1CCN(c2ccccn2)CC1 returned TAAR1 antag 69.1*, GalR3 antag -4.3, OX1R antag-1 55.4, TAAR1 ag 17.4, CHO parental Ca -24.6, OX1R antag-2 -11.9, TAAR1 nonsel count 38.4*, TAAR1 antag conf 52.8*, Ga16 nonsel ag 14.6* and TAAR1 ag counter 14.3.
Screening CCN(CC)S(=O)(=O)c1ccc(NC(=O)c2cc(-c3cccs3)nc3ccccc23)cc1 returned TAAR1 antag 59.9*, GalR3 antag 0.7, OX1R antag-1 4.6, TAAR1 ag 16.7, CHO parental Ca -11.7, OX1R antag-2 -0.6, TAAR1 nonsel count 28.8*, TAAR1 antag conf 40.6, Ga16 nonsel ag 8.3 and TAAR1 ag counter 5.6.
Cc1ccc2nc(NC(=O)C3CCN(S(=O)(=O)c4cccc5nsnc45)CC3)sc2c1 was read as TAAR1 antag 65.3*, GalR3 antag -3.7, OX1R antag-1 23.7, TAAR1 ag 16.3, CHO parental Ca -3.4, OX1R antag-2 -1.5, TAAR1 nonsel count 32.8*, TAAR1 antag conf 45.1, Ga16 nonsel ag 9.8 and TAAR1 ag counter 7.4.
Screening O=C(CCc1ccccc1)N=C1SC2CS(=O)(=O)CC2N1c1ccc(F)cc1 (stereo not drawn) returned TAAR1 antag -7.8, GalR3 antag -7.1, OX1R antag-1 4.5, TAAR1 ag 3.9, CHO parental Ca -17.6 and OX1R antag-2 -8.0.
Screening COc1ccc([C@H]2CC(=O)C=C(c3cccc(Br)c3)C2)cc1OC returned TAAR1 antag 64.4*, GalR3 antag -6.4, OX1R antag-1 31.8, TAAR1 ag 2.6, CHO parental Ca -17.7, OX1R antag-2 -1.0, TAAR1 nonsel count 19.1, TAAR1 antag conf 44.8, Ga16 nonsel ag 1.9 and TAAR1 ag counter 0.5.
For COc1ccc(-c2csc(NC(=O)C3COc4ccccc4O3)n2)cc1OC (stereo not drawn) the results were TAAR1 antag 61.8*, OX1R antag-1 14.8, TAAR1 ag 5.1, CHO parental Ca 0.1, OX1R antag-2 -20.7, TAAR1 nonsel count 29.3*, TAAR1 antag conf 40.4, Ga16 nonsel ag 7.2 and TAAR1 ag counter 5.2.
O=C(Nc1cccc([N+](=O)[O-])c1)c1ccc([N+](=O)[O-])o1 was read as TAAR1 antag -3.2, GalR3 antag -3.2 and TAAR1 ag 7.0.
For CC(C)(C)N(Cc1ccccc1)C(=O)COC(=O)CSc1ccc([N+](=O)[O-])cc1 the results were TAAR1 antag 66.8*, GalR3 antag -7.7, OX1R antag-1 23.1, TAAR1 ag 6.0, CHO parental Ca -18.5, OX1R antag-2 -23.8, TAAR1 nonsel count 30.7*, TAAR1 antag conf 27.2, Ga16 nonsel ag 6.5 and TAAR1 ag counter 4.8.
`Brc1ccc2nc(-c3ccc(CN4CCC5(CC4)CNc4ccccc45)cc3)c(-c3ccccc3)nc2c1` gave TAAR1 antag 49.4*, GalR3 antag -6.7, TAAR1 ag 5.0, TAAR1 nonsel count 26.5*, TAAR1 antag conf 39.4, Ga16 nonsel ag 2.7 and TAAR1 ag counter 5.1.
For O=C1Nc2ccccc2N(O)N1c1cc(-c2cccc(Cl)c2)no1 the results were TAAR1 antag -4.8, GalR3 antag -2.1, OX1R antag-1 3.3, TAAR1 ag 1.2, CHO parental Ca -2.5 and OX1R antag-2 -10.7.
For CN(C)S(=O)(=O)c1cccc(NC(=O)c2c[nH]c3ccccc23)c1 the results were TAAR1 antag 55.6*, GalR3 antag -7.8, OX1R antag-1 12.8, TAAR1 ag 33.8, CHO parental Ca -7.8, OX1R antag-2 -9.5, TAAR1 nonsel count 23.8*, TAAR1 antag conf 61.1*, Ga16 nonsel ag 10.5 and TAAR1 ag counter 53.9*.
For COc1ccc(OC)c(N/C(C)=C/C(=O)c2ccncc2)c1 the results were TAAR1 antag -27.0, GalR3 antag -9.7, OX1R antag-1 15.9, TAAR1 ag 0.4, CHO parental Ca -17.4 and OX1R antag-2 -39.9.
Screening CC1CCCCC1NC(=O)c1ccc(-n2cncn2)cc1 (stereo not drawn) returned TAAR1 antag 92.9*, GalR3 antag -5.9, OX1R antag-1 8.0, TAAR1 ag -2.9, CHO parental Ca -9.7, OX1R antag-2 3.1, TAAR1 nonsel count 12.7, TAAR1 antag conf 4.9, Ga16 nonsel ag 7.6 and TAAR1 ag counter 5.4.
For O=C(C1CCC1)N1CCC(c2nc3c(nnn3Cc3c(F)cccc3Cl)c(=O)[nH]2)CC1 the results were TAAR1 antag 10.7, GalR3 antag 2.6, OX1R antag-1 19.2, TAAR1 ag 2.3, CHO parental Ca -24.2 and OX1R antag-2 -31.8.
CCN(CC(=O)NCc1ccco1)S(=O)(=O)c1ccc(OC)cc1 was read as TAAR1 antag -1.6, GalR3 antag 3.8, OX1R antag-1 13.2, TAAR1 ag 1.9, CHO parental Ca -9.2 and OX1R antag-2 -16.2.
`Cc1ccc(N(CC(=O)NC2CCCC2)C(=O)CNC(=O)c2cccs2)c(C)c1` gave TAAR1 antag -5.2, GalR3 antag -8.6, OX1R antag-1 0.8, TAAR1 ag 4.2, CHO parental Ca -13.6 and OX1R antag-2 -31.3.
For Cc1nc(C)c(-c2csc(NCc3ccco3)n2)s1 the results were TAAR1 antag -14.1, GalR3 antag -3.0, OX1R antag-1 12.1, TAAR1 ag 0.7, CHO parental Ca -16.5 and OX1R antag-2 -9.1.
Screening CC(=O)Nc1ccc(NC(=O)CSc2nnc(NC(=O)c3cccc(F)c3)s2)cc1 returned TAAR1 antag 14.6, GalR3 antag -4.0, OX1R antag-1 11.1, TAAR1 ag 1.1, CHO parental Ca -15.7 and OX1R antag-2 -13.1.
Screening CCOC(=O)C1=C(COC(=O)/C=C/c2cccc(Br)c2)NC(=O)NC1C (stereo not drawn) returned TAAR1 antag 58.5*, GalR3 antag -6.4, OX1R antag-1 8.5, TAAR1 ag 24.1, CHO parental Ca -25.8, OX1R antag-2 12.9, TAAR1 nonsel count 9.6, TAAR1 antag conf 36.9, Ga16 nonsel ag 10.4 and TAAR1 ag counter 11.2.

Screens from PubChem.
